A word on the pIC50: it is the IC50 on a negative log10 scale, so that one unit is a factor of ten. In general, pEC50 refers to the EC50 on a negative log10 scale, so that one unit is a factor of ten.

From ChEMBL document CHEMBL1158538, “(-)-Menthylamine derivatives as potent and selective antagonists of transient receptor potential melastatin type-8 (TRPM8) channels” (Bioorg Med Chem Lett, 2010) come the findings set out here.

pEC50, pIC50: −log10 of the molar value.

T1 sequence (Q8R455 whole entry): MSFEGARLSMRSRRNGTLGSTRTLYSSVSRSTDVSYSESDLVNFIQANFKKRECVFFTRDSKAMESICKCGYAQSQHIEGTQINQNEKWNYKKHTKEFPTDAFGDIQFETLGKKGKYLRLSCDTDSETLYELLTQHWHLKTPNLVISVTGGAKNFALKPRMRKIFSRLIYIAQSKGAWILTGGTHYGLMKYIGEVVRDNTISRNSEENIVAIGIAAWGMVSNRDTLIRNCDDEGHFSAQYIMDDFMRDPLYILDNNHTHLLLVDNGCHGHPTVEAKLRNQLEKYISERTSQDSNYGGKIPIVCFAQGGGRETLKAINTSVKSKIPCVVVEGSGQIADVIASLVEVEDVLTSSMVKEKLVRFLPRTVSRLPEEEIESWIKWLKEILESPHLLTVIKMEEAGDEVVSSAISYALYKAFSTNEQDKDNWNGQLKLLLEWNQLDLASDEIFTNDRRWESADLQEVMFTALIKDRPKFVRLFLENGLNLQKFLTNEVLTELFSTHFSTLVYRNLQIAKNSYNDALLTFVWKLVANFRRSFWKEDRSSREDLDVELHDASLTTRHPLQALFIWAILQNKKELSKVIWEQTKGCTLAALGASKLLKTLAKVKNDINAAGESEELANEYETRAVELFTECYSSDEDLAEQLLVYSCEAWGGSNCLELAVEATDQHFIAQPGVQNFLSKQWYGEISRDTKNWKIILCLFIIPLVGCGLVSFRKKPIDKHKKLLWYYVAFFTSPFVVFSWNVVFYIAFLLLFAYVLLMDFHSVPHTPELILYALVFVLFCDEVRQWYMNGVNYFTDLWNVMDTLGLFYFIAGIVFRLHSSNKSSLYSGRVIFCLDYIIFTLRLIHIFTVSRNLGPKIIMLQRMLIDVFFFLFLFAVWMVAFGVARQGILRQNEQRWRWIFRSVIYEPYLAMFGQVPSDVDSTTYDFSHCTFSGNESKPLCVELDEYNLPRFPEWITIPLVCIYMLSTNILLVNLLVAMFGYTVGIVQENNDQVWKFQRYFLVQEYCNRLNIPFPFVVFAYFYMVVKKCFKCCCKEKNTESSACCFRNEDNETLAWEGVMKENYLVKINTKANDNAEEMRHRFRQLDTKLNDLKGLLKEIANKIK
Chain of Transient receptor potential cation channel subfamily A member 1 (Rattus norvegicus) (Q6RI86 whole entry): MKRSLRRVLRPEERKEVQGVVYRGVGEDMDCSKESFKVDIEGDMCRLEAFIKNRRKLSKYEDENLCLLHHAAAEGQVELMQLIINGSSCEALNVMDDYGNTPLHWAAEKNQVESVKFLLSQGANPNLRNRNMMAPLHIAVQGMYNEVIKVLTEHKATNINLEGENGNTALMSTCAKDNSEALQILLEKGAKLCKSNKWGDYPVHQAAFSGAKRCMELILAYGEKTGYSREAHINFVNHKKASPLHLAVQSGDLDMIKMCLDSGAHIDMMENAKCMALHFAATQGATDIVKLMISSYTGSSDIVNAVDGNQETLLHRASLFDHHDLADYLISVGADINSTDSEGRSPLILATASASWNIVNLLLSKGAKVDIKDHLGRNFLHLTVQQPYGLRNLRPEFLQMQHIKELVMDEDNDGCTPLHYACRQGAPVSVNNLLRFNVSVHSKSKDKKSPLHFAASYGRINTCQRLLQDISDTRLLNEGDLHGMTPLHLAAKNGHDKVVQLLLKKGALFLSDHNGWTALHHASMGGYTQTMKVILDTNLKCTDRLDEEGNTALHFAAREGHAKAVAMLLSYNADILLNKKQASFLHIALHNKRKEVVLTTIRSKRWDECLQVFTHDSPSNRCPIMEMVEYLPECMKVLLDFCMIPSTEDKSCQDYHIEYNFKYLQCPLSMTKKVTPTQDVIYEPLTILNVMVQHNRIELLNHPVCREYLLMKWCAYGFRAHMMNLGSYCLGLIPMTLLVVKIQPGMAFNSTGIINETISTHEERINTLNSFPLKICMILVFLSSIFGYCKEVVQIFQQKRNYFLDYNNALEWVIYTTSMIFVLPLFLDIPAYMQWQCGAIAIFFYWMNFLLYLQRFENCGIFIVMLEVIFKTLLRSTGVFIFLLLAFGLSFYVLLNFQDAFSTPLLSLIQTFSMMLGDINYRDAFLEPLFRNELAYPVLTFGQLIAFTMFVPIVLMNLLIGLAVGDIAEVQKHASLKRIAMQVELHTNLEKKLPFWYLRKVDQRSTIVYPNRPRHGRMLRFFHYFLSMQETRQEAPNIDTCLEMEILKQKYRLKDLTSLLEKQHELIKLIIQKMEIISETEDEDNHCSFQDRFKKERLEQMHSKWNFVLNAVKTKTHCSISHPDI
T2 sequence (Q8NER1 whole entry): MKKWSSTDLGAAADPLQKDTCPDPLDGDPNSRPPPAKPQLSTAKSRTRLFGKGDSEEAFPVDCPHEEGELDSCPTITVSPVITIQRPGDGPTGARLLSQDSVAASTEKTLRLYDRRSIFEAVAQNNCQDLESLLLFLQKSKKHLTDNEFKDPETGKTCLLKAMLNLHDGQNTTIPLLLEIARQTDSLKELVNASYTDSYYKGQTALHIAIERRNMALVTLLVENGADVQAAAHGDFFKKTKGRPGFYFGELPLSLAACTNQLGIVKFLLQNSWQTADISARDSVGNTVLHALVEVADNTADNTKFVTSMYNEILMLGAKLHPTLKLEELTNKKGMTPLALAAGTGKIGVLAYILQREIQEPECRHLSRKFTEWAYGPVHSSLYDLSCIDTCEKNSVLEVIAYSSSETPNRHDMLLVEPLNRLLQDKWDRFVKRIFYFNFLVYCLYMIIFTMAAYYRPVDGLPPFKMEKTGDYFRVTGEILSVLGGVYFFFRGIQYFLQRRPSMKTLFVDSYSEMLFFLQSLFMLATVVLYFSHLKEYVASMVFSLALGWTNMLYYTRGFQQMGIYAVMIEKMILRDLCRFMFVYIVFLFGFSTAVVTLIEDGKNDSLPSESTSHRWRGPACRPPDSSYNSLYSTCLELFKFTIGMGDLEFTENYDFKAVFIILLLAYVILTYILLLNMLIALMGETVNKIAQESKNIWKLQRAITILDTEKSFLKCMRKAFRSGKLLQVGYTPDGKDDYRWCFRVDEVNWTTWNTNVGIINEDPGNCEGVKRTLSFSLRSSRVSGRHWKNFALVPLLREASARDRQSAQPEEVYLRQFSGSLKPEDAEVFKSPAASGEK

The first assay concerns the target T1, Transient receptor potential cation channel subfamily M member 8 (Rattus norvegicus, UniProt Q8R455). Nature of the assay: Antagonist activity at rat TRMP8 receptor expressed in HEK293 cells assessed as icilin-induced calcium elevation. The format is functional, cell-based. A digest of the protocol:
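HEK-293 cells stably expressing rat TRPM8 received compound 5 min before icilin (0.25 µM). Inhibition of the intracellular Ca2+ elevation was measured. IC50 given as mean ± SEM of N = 3.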
As for `CC(C)[C@@H]1CC[C@@H](C)C[C@H]1NC(=O)c1ccc(C(C)(C)C)cc1`, the pIC50 is 4.22.

In the case of `CC(C)[C@@H]1CC[C@@H](C)C[C@H]1NC(=O)CCCCCCCc1ccccc1`, the negative-log IC50 (pIC50) is 6.30.

Turning to `CC(C)[C@@H]1CC[C@@H](C)C[C@H]1NC(=O)Oc1cccc(C(C)(C)C)c1`, the pIC50 was 5.48.

For the molecule `COc1ccc(C(=O)N[C@@H]2C[C@H](C)CC[C@H]2C(C)C)cc1`, the pIC50 was 5.02.

Consider `CC(C)[C@@H]1CC[C@@H](C)C[C@H]1NC(=O)Oc1ccc(C(F)(F)F)cc1`, for which the pIC50 is 6.15.

`CC(C)[C@@H]1CC[C@@H](C)C[C@H]1NC(=O)c1ccc(Cl)cc1`: the pIC50 is 5.80.

For the molecule `CC(C)[C@@H]1CC[C@@H](C)C[C@H]1NC(=O)Oc1ccc(C(C)(C)C)cc1`, the pIC50 is 7.10.

On to `CC(C)[C@@H]1CC[C@@H](C)C[C@H]1NC(=O)Oc1cccc(-c2ccccc2)c1`, for which the pIC50 is 5.82.

Consider `CC(C)[C@@H]1CC[C@@H](C)C[C@H]1NC(=O)c1ccc(-c2ccccc2)cc1`, for which the pIC50 is 7.30.

For `CCCCCCCC/C=C\CCCCCCCC(=O)N[C@@H]1C[C@H](C)CC[C@H]1C(C)C`, the pIC50 is < 4.00.

For `CC(C)[C@@H]1CC[C@@H](C)C[C@H]1NC(=O)Oc1ccc(-c2ccccc2)cc1`, the pIC50 was 5.13.

For another assay, the target named is T1, Transient receptor potential cation channel subfamily M member 8. Nature of the assay: Antagonist activity at rat TRMP8 receptor expressed in HEK293 cells assessed as menthol-induced calcium elevation. The format is functional, cell-based. The essentials:
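Rat TRPM8-transfected HEK-293 cells were pretreated with compound for 5 min, then challenged with menthol (20 µM). Block of the Ca2+ rise gave IC50 (means ± SEM, N = 3).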
As to `CC(C)[C@@H]1CC[C@@H](C)C[C@H]1NC(=O)c1ccc(C(C)(C)C)cc1`, the pIC50 is 4.01.

With `CC(C)[C@@H]1CC[C@@H](C)C[C@H]1NC(=O)CCCCCCCc1ccccc1`, the pIC50 is 6.40.

For the molecule `CC(C)[C@@H]1CC[C@@H](C)C[C@H]1NC(=O)Oc1cccc(C(C)(C)C)c1`, the pIC50 is 5.23.

Take `COc1ccc(C(=O)N[C@@H]2C[C@H](C)CC[C@H]2C(C)C)cc1`: the pIC50 was 4.89.

Regarding `CC(C)[C@@H]1CC[C@@H](C)C[C@H]1NC(=O)Oc1ccc(C(F)(F)F)cc1`, the negative-log IC50 (pIC50) was 6.70.

For the molecule `CC(C)[C@@H]1CC[C@@H](C)C[C@H]1NC(=O)c1ccc(Cl)cc1`, the pIC50 was 6.15.

Turning to `CC(C)[C@@H]1CC[C@@H](C)C[C@H]1NC(=O)Oc1ccc(C(C)(C)C)cc1`, the pIC50 was 7.00.

As for `CC(C)[C@@H]1CC[C@@H](C)C[C@H]1NC(=O)Oc1cccc(-c2ccccc2)c1`, the pIC50 is 7.30.

In the case of `CC(C)[C@@H]1CC[C@@H](C)C[C@H]1NC(=O)c1ccc(-c2ccccc2)cc1`, the negative logarithm of the IC50 (pIC50) is 7.70.

As for `CCCCCCCC/C=C\CCCCCCCC(=O)N[C@@H]1C[C@H](C)CC[C@H]1C(C)C`, the pIC50 is 4.22.

Take `CC(C)[C@@H]1CC[C@@H](C)C[C@H]1NC(=O)Oc1ccc(-c2ccccc2)cc1`: the pIC50 was 6.15.

The target in the next assay is T2, Transient receptor potential cation channel subfamily V member 1 (Homo sapiens, UniProt Q8NER1). The experiment in a line: Agonist activity at human TRPV1 receptor expressed in HEK293 cells assessed as intracellular calcium stimulation. The format is functional, cell-based. A digest of the protocol:
(§1)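 Stably transfected HEK-293 lines (human TRPV1 or rat TRPA1) exposed to compound; rise in intracellular Ca2+ recorded. Non-transfected HEK-293 cells served as control. EC50 reported as mean ± SEM, N = 3.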
For orientation: Calcium assays in cells follow changes in intracellular calcium, usually with a dye or a luminescent sensor.
As to `CC(C)[C@@H]1CC[C@@H](C)C[C@H]1NC(=O)c1ccc(C(C)(C)C)cc1`, the pEC50 was 6.60.

With `CC(C)[C@@H]1CC[C@@H](C)C[C@H]1NC(=O)Oc1cccc(C(C)(C)C)c1`, the pEC50 was 5.24.

Regarding `CC(C)[C@@H]1CC[C@@H](C)C[C@H]1NC(=O)c1ccc(Cl)cc1`, the pEC50 was 5.39.

On to `CC(C)[C@@H]1CC[C@@H](C)C[C@H]1NC(=O)Oc1ccc(C(C)(C)C)cc1`, for which the pEC50 is 4.74.

`CC(C)[C@@H]1CC[C@@H](C)C[C@H]1NC(=O)Oc1cccc(-c2ccccc2)c1`: the negative-log EC50 (pEC50) was 5.15.

In another assay the target is T2, Transient receptor potential cation channel subfamily V member 1. The experiment in a line: Agonist activity at human TRPV1 receptor expressed in HEK293 cells assessed as intracellular calcium stimulation relative to inomycin. The format is functional, cell-based. A digest of the protocol:
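Ca2+ elevation in HEK-293 cells stably expressing human TRPV1, expressed as percent of the ionomycin ([…]) response. Not measurable if below 10%. Mean ± SEM, N = 3.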
For `CC(C)[C@@H]1CC[C@@H](C)C[C@H]1NC(=O)c1ccc(C(C)(C)C)cc1`, the Efficacy came out at 27.4%.

For `CC(C)[C@@H]1CC[C@@H](C)C[C@H]1NC(=O)CCCCCCCc1ccccc1`, the Efficacy is 5.5%.

For the molecule `CC(C)[C@@H]1CC[C@@H](C)C[C@H]1NC(=O)Oc1cccc(C(C)(C)C)c1`, the Efficacy worked out at 16.3%.

As for `COc1ccc(C(=O)N[C@@H]2C[C@H](C)CC[C@H]2C(C)C)cc1`, the Efficacy is 9.6%.

On to `CC(C)[C@@H]1CC[C@@H](C)C[C@H]1NC(=O)Oc1ccc(C(F)(F)F)cc1`, for which the Efficacy is 3.3%.

Turning to `CC(C)[C@@H]1CC[C@@H](C)C[C@H]1NC(=O)c1ccc(Cl)cc1`, the Efficacy worked out at 53.8%.

Consider `CC(C)[C@@H]1CC[C@@H](C)C[C@H]1NC(=O)Oc1ccc(C(C)(C)C)cc1`, for which the Efficacy amounted to 23.8%.

For the molecule `CC(C)[C@@H]1CC[C@@H](C)C[C@H]1NC(=O)Oc1cccc(-c2ccccc2)c1`, the Efficacy was 50.9%.

For the molecule `CC(C)[C@@H]1CC[C@@H](C)C[C@H]1NC(=O)c1ccc(-c2ccccc2)cc1`, the Efficacy came out at 7.8%.

For the molecule `CCCCCCCC/C=C\CCCCCCCC(=O)N[C@@H]1C[C@H](C)CC[C@H]1C(C)C`, the Efficacy was determined as 4.4%.

Take `CC(C)[C@@H]1CC[C@@H](C)C[C@H]1NC(=O)Oc1ccc(-c2ccccc2)cc1`: the Efficacy came out at 4.4%.

The target in another assay is Transient receptor potential cation channel subfamily A member 1 (Rattus norvegicus, UniProt Q6RI86). The experiment in a line: Agonist activity at rat TRPA1 receptor expressed in HEK293 cells assessed as intracellular calcium stimulation. The format is functional, cell-based. The essentials: as §1
Chain of Transient receptor potential cation channel subfamily A member 1 (Q6RI86 whole entry): as the sequence (Q6RI86 whole entry) above
Turning to `CC(C)[C@@H]1CC[C@@H](C)C[C@H]1NC(=O)c1ccc(C(C)(C)C)cc1`, the pEC50 is 5.31.

Regarding `CC(C)[C@@H]1CC[C@@H](C)C[C@H]1NC(=O)CCCCCCCc1ccccc1`, the pEC50 is 4.57.

For the molecule `CC(C)[C@@H]1CC[C@@H](C)C[C@H]1NC(=O)Oc1cccc(C(C)(C)C)c1`, the pEC50 was 4.44.

On to `CC(C)[C@@H]1CC[C@@H](C)C[C@H]1NC(=O)Oc1ccc(C(F)(F)F)cc1`, for which the pEC50 was 5.52.

For `CC(C)[C@@H]1CC[C@@H](C)C[C@H]1NC(=O)c1ccc(Cl)cc1`, the pEC50 is 4.40.

With `CC(C)[C@@H]1CC[C@@H](C)C[C@H]1NC(=O)Oc1ccc(C(C)(C)C)cc1`, the pEC50 is 4.93.

On to `CC(C)[C@@H]1CC[C@@H](C)C[C@H]1NC(=O)Oc1cccc(-c2ccccc2)c1`, for which the pEC50 is 4.51.

Consider `CC(C)[C@@H]1CC[C@@H](C)C[C@H]1NC(=O)c1ccc(-c2ccccc2)cc1`, for which the pEC50 is 5.39.

As for `CC(C)[C@@H]1CC[C@@H](C)C[C@H]1NC(=O)Oc1ccc(-c2ccccc2)cc1`, the pEC50 was 5.17.

For a further assay, the target named is Transient receptor potential cation channel subfamily A member 1 (Rattus norvegicus) (UniProt Q6RI86). The experiment in a line: Agonist activity at rat TRPA1 receptor expressed in HEK293 cells assessed as intracellular calcium stimulation relative to isothiocyanate. The format is functional, cell-based. The essentials:
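Intracellular Ca2+ rise in HEK-293 cells stably transfected with rat TRPA1, given as percent of the response to allyl isothiocyanate (100 µM). Efficacy under 10% scored not measurable. N = 3, mean ± SEM.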
Take `CC(C)[C@@H]1CC[C@@H](C)C[C@H]1NC(=O)c1ccc(C(C)(C)C)cc1`: the Efficacy amounted to 138%.

In the case of `CC(C)[C@@H]1CC[C@@H](C)C[C@H]1NC(=O)CCCCCCCc1ccccc1`, the Efficacy was determined as 67%.

Take `CC(C)[C@@H]1CC[C@@H](C)C[C@H]1NC(=O)Oc1cccc(C(C)(C)C)c1`: the Efficacy stood at 273%.

`COc1ccc(C(=O)N[C@@H]2C[C@H](C)CC[C@H]2C(C)C)cc1`: the Efficacy is < 10%.

As for `CC(C)[C@@H]1CC[C@@H](C)C[C@H]1NC(=O)Oc1ccc(C(F)(F)F)cc1`, the Efficacy was determined as 88.9%.

In the case of `CC(C)[C@@H]1CC[C@@H](C)C[C@H]1NC(=O)c1ccc(Cl)cc1`, the Efficacy came out at 223%.

For the molecule `CC(C)[C@@H]1CC[C@@H](C)C[C@H]1NC(=O)Oc1ccc(C(C)(C)C)cc1`, the Efficacy turned out to be 76%.

Take `CC(C)[C@@H]1CC[C@@H](C)C[C@H]1NC(=O)Oc1cccc(-c2ccccc2)c1`: the Efficacy came to 282%.

For the molecule `CC(C)[C@@H]1CC[C@@H](C)C[C@H]1NC(=O)c1ccc(-c2ccccc2)cc1`, the Efficacy was 34.7%.

With `CCCCCCCC/C=C\CCCCCCCC(=O)N[C@@H]1C[C@H](C)CC[C@H]1C(C)C`, the Efficacy was < 10%.

For `CC(C)[C@@H]1CC[C@@H](C)C[C@H]1NC(=O)Oc1ccc(-c2ccccc2)cc1`, the Efficacy was found to be 87.2%.

Another assay relates to LNCaP. The experiment in a line: Induction of apoptosis in human LNCAP cells assessed as caspase 3/7 release at 1 uM. The assay is classed as functional. A digest of the protocol:
(§2)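 Prostate carcinoma cells (LNCaP, high TRPM8; DU-145, negligible TRPM8) were treated at 1 µM. Apoptosis was read as caspase 3/7 release in arbitrary units. Anti-FAS antibody plus camptothecin served as reference. Means ± SD, N = 3 experiments.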
For the molecule `CC(C)[C@@H]1CC[C@@H](C)C[C@H]1NC(=O)c1ccc(-c2ccccc2)cc1`, the Activity was found to be 58576 a.u.

For the next assay, the system named is DU-145. The experiment in a line: Induction of apoptosis in human DU145 cells assessed as caspase 3/7 release at 1 uM. The assay is classed as functional. A digest of the protocol: as §2
Take `CC(C)[C@@H]1CC[C@@H](C)C[C@H]1NC(=O)c1ccc(-c2ccccc2)cc1`: the Activity turned out to be 9770 a.u.
